Bioassay records as filed in PubChem BioAssay.
Shown are actives, neighbours in structure and some others; about 3.8% of the full set was active somewhere.
RAM inhibit = inhibitors of the yeast RAM network | 190,000 compounds, 1.8% hits | S. cerevisiae dse1pr::URA3 reporter, 5-FOA growth OD615, 2 d; analog-sensitive cbk1-as2 kinase mutant strain | inhibition, % at 50 µM;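 active = inhibition above a set limit, 3 SD over mean compound inhibition, cut at about 8.4% in these data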;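 note: inhibition rescues growth on 5-FOA so higher OD means more RAM inhibition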
Yeast growth inh = chemicals that inhibit yeast BB579 growth in restrictive medium (lifespan-shortening candidates); S. cerevisiae BB579 growth, OD615, 48 h; inhibition, % at 10 µM; 140,000 compounds, 0.51% hits;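 active = inhibition above a set limit, 3 SD over the mean compound inhibition, cut at about 44% in these data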
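Detection: OD615 turbidity measurement; Material: Saccharomyces cerevisiae DeaD strain BB579, replicative lifespan model yeast; Timing: 48 h exposure, 30 °C; Doses: single 10 µM dose; Medium: CSMM-D restrictive synthetic medium containing dextrose (glucose); Controls: amphotericin B at 10 µg/mL as positive control.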
sdo1 growth = restores growth of sdo1-depleted yeast; 140,000 compounds, 0.21% hits; S. cerevisiae sdo1-depleted JHY4D growth rescue, OD600 30 h; stronger effect = higher value; pdr5 snq2 efflux-pump mutant strain; z-score at 10 µM;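 active = z-score above 3 at both the 24 hr and the 30 hr optical density reads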
Measles CPE = protection of cells from measles virus | Measles virus-infected cells, CPE protection, absorbance | protection (pct of control), % at 4 µM | 140,000 compounds, 1.5% hits | AID 841; in the data active = protection mostly above about 24%, no sharp cut-off; inactive = mostly below about 26%
Yeast life ext = extends the lifespan of yeast; inhibition of the nicotinamide effect, % at 10 µM; 130,000 compounds, 0.68% hits; S. cerevisiae growth with nicotinamide, OD615; deaD strain in restrictive glucose medium;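 active = inhibition above a set limit, placed 3 SD over the median of all compounds, cut at about 26% in these data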
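Material: Modified budding yeast, DeaD strain | Medium: Restrictive glucose medium | Probe or stimulus: 1.5 mM nicotinamide | Dosing: Single dose 10 µM compound, 0.25% DMSO | Times: 48 h at 30 °C | Technique: OD615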
sdo1 rescue conf = SDO1-depleted yeast growth rescue confirmation. shares compounds with sdo1 growth. S. cerevisiae JHY4D (SDO1-depleted) growth rescue, OD600, 30 h; stronger effect = higher value; efflux-deficient strain, SNQ2 and PDR5 mutated. OD recovery (test concentration not listed). 440 compounds, 44% hits. AID 949;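 active = yeast growth recovered at 30 hours, either rising with dose fitted slope above 0.001 or with average optical density gain above 0.07, some results past the limit were not filed as active; inactive = growth falling with dose or no effect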
Numbers stand for hits; . = inactive; / = no result shown; ! = not active in a repeat.

SMILES	RAM inhibit	Yeast growth inh	sdo1 growth	Measles CPE	Yeast life ext	sdo1 rescue conf
COC(=O)c1c(C)[nH]c(C(=O)/C=C/c2cccc(Cl)c2)c1C	.	.	11	.	.	.
CCc1cc(=O)oc2cc(OC(C)C(=O)O)c(Cl)cc12 (stereo not given)	.	.	3.1	.	.	0.092
c1cnc(N2CCN(Cc3c[nH]c4ccccc34)CC2)nc1	.	.	.	.	.	/
O=C(NCCO)c1nc(NCCO)c2ccccc2n1	.	.	5.58	.	.	.
O=C(C1COc2ccccc2O1)N1CCN(c2ccccc2F)CC1 (stereo not given)	.	.	3.15	.	.	0.114
Cc1ccc(C2/C(=C(\O)c3ccc4c(c3)OCCO4)C(=O)C(=O)N2CCCN(C)C)o1 (stereo not given)	.	.	6.9	.	.	0.097
Cc1ccc(Cl)cc1NC(=S)N1CCC(c2ccccc2)C1 (stereo not given)	.	/	/	/	/	/
CCn1nnnc1SCC(=O)c1ccc2c(c1)OCCO2	.	.	10.2	.	.	.
N/C(=N\OC(=O)COc1ccc2ccccc2c1)c1cccnc1	.	.	.	.	.	/
N#Cc1cc2c(nc1SCC(=O)Nc1sc3c(c1C#N)CCC3)CCCCCC2	.	.	.	.	.	/
COc1ccccc1/C=C/C(=O)NC(=S)Nc1ccc(S(=O)(=O)N(C)c2ccccc2)cc1	.	.	.	.	.	.
COc1ccccc1OCC(=O)O	.	.	.	.	.	/
CC(C)OC(=O)CSc1nnc(-c2ccccc2)n1N	.	.	6.7	.	.	.
OC(c1ccccc1)c1nccc2ccccc12 (stereo not given)	.	/	/	/	/	/
CCCc1nn(C)c(C(=O)Nc2ccc3ccccc3c2)c1Cl	11	.	4.1	.	.	0.096
COc1ccc(CNc2nc(-c3cccnc3)nn2C(=O)c2cccs2)cc1	.	.	.	.	.	/
COC(=O)c1cc(NC(=O)c2c(F)c(F)c(F)c(F)c2F)cc(C(=O)OC)c1	.	.	.	.	.	/
COc1ccc(C2C(C(=O)N3CCOCC3)=C(C)NC3=C2C(=O)CC(C)(C)C3)c(OC)c1 (stereo not given)	.	.	8.21	.	.	.
COc1ccccc1OC(C)C(=O)O (stereo not given)	.	.	5.2	.	.	.
CCn1ccnc1CN(C)Cc1nc(Cc2cccc(C(F)(F)F)c2)no1	.	/	/	/	/	/
C=CC[C@@H]1Cc2c(Br)ccc(Br)c2[C@@H](CC=C)N1	.	.	6.5	.	.	0.1
O=C(NCc1cccs1)c1nc2ncccn2n1	.	.	3.01	.	.	.
O=C(CCC(=O)Nc1ccccc1Cl)N/N=C1\CCCc2ccccc21	.	.	13	.	.	0.083
COc1ccc(C2N(c3cc(Cl)ccc3OC)C(=O)C3CCCN32)cc1OC (stereo not given)	.	.	.	.	.	/
COc1ccc(C(O)c2nc3ccccc3s2)cc1 (stereo not given)	.	.	10.2	.	.	.
SMILES	RAM inhibit	Yeast growth inh	sdo1 growth	Measles CPE	Yeast life ext	sdo1 rescue conf
COc1ccccc1NC(=O)Nc1ccc2c(c1)nc(C)n2C	.	/	/	/	/	/
CSc1nnc(C)c(=O)n1COC(=O)/C=C/c1ccc2c(c1)OCO2	.	/	/	/	/	/
CC1=C(C(=O)NCc2ccc3c(c2)OCO3)C2(CCC(C)CC2)OC1=O (stereo not given)	.	.	.	.	.	.
Cc1ccc2[nH]c(=O)c(CNS(=O)(=O)c3ccccc3)c(-c3ccccc3)c2c1	.	.	.	.	.	/
Cc1[nH]n(CCC#N)c(=O)c1CC(=O)N1CCN(c2ccccc2)CC1	.	.	.	.	.	/
CC(C)(C)N1C(=O)c2ccc(C(=O)Nc3ccc(-c4nc5ccccc5[nH]4)cc3)cc2C1=O	.	.	.	.	.	/
O=Cc1ccccc1Oc1nc(N2CCOCC2)nc(N2CCOCC2)n1	.	/	/	/	/	/
CC(=O)N(/N=C/c1cccc(C)c1)c1nc(-c2ccc(Br)cc2)cs1	.	.	.	.	.	/
CCCCCCCCNC(=O)c1cnccn1	.	.	9.37	.	.	.
CCOC(=O)CSc1nnc(COc2cccc(C)c2)o1	.	/	/	/	/	/
Nc1nc(-c2cccnc2)nn1C(=O)c1ccc(F)cc1	.	/	/	/	/	/
Cc1nc2ccccn2c1C(=O)NCCCN1CCOCC1	.	.	.	.	.	0.0889
CC(C)OCC1CC(CC(=O)Nc2ccc([N+](=O)[O-])cc2)C(=O)O1 (stereo not given)	.	/	/	/	/	/
COC(=O)c1sccc1NC(=O)c1ccc(OC)c(OC)c1	.	.	.	.	.	.
NC(=O)c1ccsc1NC(=O)CSc1nnc2ccccn12	.	/	/	/	/	/
Cc1cc(C)c(-c2csc(NC(=O)COC(=O)c3ccc4c(c3)OCO4)n2)c(C)c1	.	.	.	.	.	.
O=C(COC(=O)c1ccc2c(c1)OCO2)Nc1nc(-c2ccccc2)cs1	.	/	/	/	/	/
COc1ccc(CCNC(=O)c2cc(-c3ccc(C)c(C)c3O)n[nH]2)cc1OC	.	.	.	.	.	.
CC(C)c1nnc(N2C(=O)c3oc4ccccc4c(=O)c3C2c2ccco2)s1 (stereo not given)	.	.	.	.	/	0.0768
CCN(CC)S(=O)(=O)c1ccc(-c2nnc(SCC(=O)Nc3nc(C)cs3)o2)cc1	.	.	.	.	.	.
O=C(N=NC(=O)c1ccco1)c1ccc2c(O)n(N3C(=O)c4ccccc4C3=O)c(O)c2c1	.	.	3.51	.	.	0.0749
O=C(NCc1ccccc1)c1cccc(Br)n1	.	.	14.7	44.4	.	.
CC(C)(C)NC(=O)NC(=O)COc1ccccn1	.	.	3.23	.	.	.
c1cn(C23CC4CC(CC(C4)C2)C3)cn1	.	.	.	.	.	/
Cc1nc2nc(C)c(CCC(=O)NC(C)c3ccc4c(c3)OCCO4)c(C)n2n1 (stereo not given)	.	.	.	.	.	.
SMILES	RAM inhibit	Yeast growth inh	sdo1 growth	Measles CPE	Yeast life ext	sdo1 rescue conf
COC(=O)c1cc(NC(=O)C2CCCN(S(=O)(=O)c3c(C)n[nH]c3C)C2)cc(C(=O)OC)c1 (stereo not given)	.	/	/	/	/	/
Cc1cc(C)nc(N(C#N)S(=O)(=O)c2ccc(Br)cc2)n1	.	.	12	.	.	.
CCN(CC)S(=O)(=O)c1ccc(Cc2ncc(C(F)(F)F)cc2Cl)s1	.	.	12	.	.	0.076
CC(OC(=O)c1c2c(nc3ccccc13)/C(=C\c1ccc3c(c1)OCO3)CCC2)C(=O)Nc1ccc(S(N)(=O)=O)cc1 (stereo not given)	.	.	.	.	.	0.0846
CSCC[C@H](NC(=O)OC(C)(C)C)c1nnc(SCC(N)=O)o1	.	.	9.6	.	.	0.046
COC(=O)c1ccc2[nH]c(C)cc(=O)c2c1	.	.	6	.	.	.
O=C(NCCCN1CCN(CCCNC(=O)c2cccc([N+](=O)[O-])c2)CC1)c1cccc([N+](=O)[O-])c1	.	.	11	.	.	.
